# From ChEMBL document CHEMBL3870308, “Repurposing of a drug scaffold: Identification of novel sila analogues of rimonabant as potent antitubercular agents” (Eur J Med Chem, 2016)
# Tests used:
# [1] = test system: Mycobacterium tuberculosis; test: Antitubercular activity against Mycobacterium tuberculosis H37Rv assessed as growth inhibition by Alamar-Blue assay; type: functional
# [2] = Cytotoxicity against human A549 cells measured after 48 hrs by MTT assay; type: toxicity, cell-based
# Outline: (§1)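 Cells from ATCC grown in DMEM with 10% FBS at 37 °C in 5% CO2, harvested by trypsinization and seeded at 7500 cells per well. After 18 h, compound added at final 0.1, 1, 10 and 100 µM in triplicate. Plates incubated 48 h, then MTT for 60 min at 37 °C. Formazan dissolved in DMSO and read at 560 nm. Percent growth taken relative to control wells, with dose-response curves. Repeated three times, mean ± SD.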
# [3] = Selectivity index, ratio of IC50 for human HepG2 cells to MIC for Mycobacterium tuberculosis H37Rv; type: toxicity, cell-based; details: read-out: Ratio IC50
# [4] = Selectivity index, ratio of IC50 for human A549 cells to MIC for Mycobacterium tuberculosis H37Rv; type: toxicity, cell-based; details: read-out: Ratio IC50
# [5] = Cytotoxicity against human HepG2 cells measured after 48 hrs by MTT assay; type: toxicity, cell-based; outline: as §1
# [6] = Metabolic stability in human liver microsomes at 1 or 50 uM measured after 30 to 60 mins in presence of cofactor by LC-MS/MS analysis; type: ADME
# Outline: (§2)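 Stock 10 mM in DMSO, diluted to a 50 µM working solution in acetonitrile:water (1:1). 2 µL of this added to 98 µL of buffer, microsomes and cofactor. Incubated at 37 °C for 15, 30, 45 and 60 min. Stopped with methanol containing internal standard, vortexed and centrifuged. Supernatant analysed by LC-MS/MS.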
# [7] = Cytotoxicity against mouse RAW cells assessed as reduction in cell viability at =>3 uM measured after 48 hrs by MTT assay; type: toxicity; details: read-out: INH
# [8] = Solubility of the compound at pH 7.4 by HPLC method; type: physicochemical; details: buffer
# Outline: (§3)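 Compound diluted to a 5 mM DMSO working solution from a 10 mM stock. 5 µL added to 495 µL of buffer at the stated pH. Vortexed 5 min and centrifuged. Supernatant quantified by HPLC.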
# [9] = Protein binding human plasma at 150 uM measured after 30 mins by equilibrium dialysis method; type: ADME, cell-free; details: read-out: PPB (converted)
# Outline: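 Plasma spiked with 5 µL of 150 µM compound per 745 µL. Sampled at 0 h, then incubated 30 min at 37 °C. Rapid equilibrium dialysis of plasma against KH2PO4 buffer pH 7.4 for 4 h at 37 °C with shaking. Both chambers matrix-matched and precipitated with methanol containing tolbutamide internal standard. Analysed by LC-MS/MS.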
# [10] = Metabolic stability in mouse liver microsomes at 1 or 50 uM measured after 30 to 60 mins in presence of cofactor by LC-MS/MS analysis; type: ADME; outline: as §2
# [11] = Cytotoxicity against human THP1 cells assessed as reduction in cell viability at =>3 uM measured after 48 hrs by MTT assay; type: toxicity, cell-based, THP-1; details: read-out: INH
# [12] = Solubility of the compound at pH 1.2 by HPLC method; type: physicochemical; details: buffer; outline: as §3
# [13] = Solubility of the compound at pH 10.2 by HPLC method; type: physicochemical; details: buffer; outline: as §3
# [14] = Metabolic stability in human plasma at 50 uM measured after 60 mins by LC-MS/MS analysis; type: ADME, cell-free; details: read-out: Stability
# Outline: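 Working solution at 50 µM in acetonitrile:water (1:1), from a 10 mM DMSO stock. 2 µL added to 98 µL of plasma and incubated 60 min at 37 °C. Quenched with methanol containing internal standard, centrifuged, and supernatant analysed by LC-MS/MS.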
# [15] = Solubility of the compound at pH 4.5 by HPLC method; type: physicochemical; details: buffer; outline: as §3
# [16] = Solubility of the compound at pH 2.2 by HPLC method; type: physicochemical; details: buffer; outline: as §3
Compound,MIC [1],IC50 at 48 h [2],selectivity ratio [3],selectivity ratio [4],IC50 at 48 h [5],other results
O=C(c1cc(-c2ccc(Cl)cc2)n(-c2ccc(Cl)cc2)n1)N1CCNCC1,25 µg/mL,–,–,–,–,–
Cc1c(C(=O)NN2CCN(C)CC2)nn(-c2ccc(Cl)cc2Cl)c1-c1ccc(Cl)cc1,25 µg/mL,–,–,–,–,–
Cc1c(CN(C)C)nn(-c2ccc(Cl)cc2Cl)c1-c1ccc(Cl)cc1,6.25 µg/mL,57.2 µM,2.3,3.62,36.3 µM,–
C[Si]1(C)CCN(Cc2cc(-c3ccc(Cl)cc3)n(-c3ccc(Cl)cc3)n2)CC1,0.031 µg/mL,58.9 µM,306,841,21.4 µM,"Stability [6]: 20.3%; cytotoxicity at 48 h [7]: 40 to 60%; solubility [8]: 3.72 µM; fraction unbound at 0.5 h, 150 µM [9]: 0.0007; Stability [10]: 6.3%; cytotoxicity at 48 h [11]: 40 to 60%; solubility [12]: 43 µM; solubility [13]: 1.99 µM; remaining at 1 h, 50 µM [14]: 100%; solubility [15]: 41.9 µM; solubility [16]: 42.3 µM"
CN(C)C(=O)c1cc(-c2ccc(Cl)cc2)n(-c2ccc(Cl)cc2)n1,25 µg/mL,–,–,–,–,–
CN1CCN(Cc2cc(-c3ccc(Cl)cc3)n(-c3ccc(Cl)cc3)n2)CC1,25 µg/mL,–,–,–,–,–
C[Si]1(C)CCN(C(=O)c2cc(-c3ccc(Cl)cc3)n(-c3ccc(Cl)cc3)n2)CC1,6.25 µg/mL,68.3 µM,4.18,4.85,59 µM,"Stability [6]: 2.1%; solubility [8]: 0.05 µM; fraction unbound at 0.5 h, 150 µM [9]: 0.0001; Stability [10]: 3.9%; solubility [12]: 0.16 µM; solubility [13]: 1.28 µM; remaining at 1 h, 50 µM [14]: 89.7%; solubility [15]: 0.13 µM; solubility [16]: 0.18 µM"
Cc1c(CN2CCNCC2)nn(-c2ccc(Cl)cc2Cl)c1-c1ccc(Cl)cc1,25 µg/mL,–,–,–,–,–
Cc1c(CN2CCCCC2)nn(-c2ccc(Cl)cc2Cl)c1-c1ccc(Cl)cc1,12.5 µg/mL,88.8 µM,> 3.5,3.1,> 100 µM,–
COc1cccc2c1C(=O)c1c(O)c3c(c(O)c1C2=O)C[C@@](O)(C(=O)CO)C[C@@H]3O[C@H]1C[C@H](N)[C@H](O)[C@H](C)O1 [DOXORUBICIN],–,5.32 µM,–,–,5.34 µM,–
NNC(=O)c1ccncc1 [ISONIAZID],0.3 µg/mL,–,–,–,–,–
Cc1c(C(=O)NN2CCCCC2)nn(-c2ccc(Cl)cc2Cl)c1-c1ccc(Cl)cc1 [RIMONABANT],25 µg/mL,–,–,–,–,–
